Screening results: PubChem BioAssay, Johns Hopkins Ion Channel Center
MrgX1 antagonist – antagonists of human MrgX1 receptor, primary screen, HEK293 cells, Fluo-4 calcium flux; 310,000 compounds, 1.3% hits; Mas-related G-protein coupled receptor member X1 (Homo sapiens), Q96LB2; AID 588676, 2011; BAM8-22 antagonism; hits give low values; B-score at 10 µM;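 active = calcium-response B-score plate-corrected more than 3 library SD below zero, starting fluorescence within 5 deviations, no agonist response on first addition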;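 note: peak minus trough fluorescence over baseline after final BAM8-22 challenge near maximal dose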
Target sequence (Q96LB2 whole entry, looked up): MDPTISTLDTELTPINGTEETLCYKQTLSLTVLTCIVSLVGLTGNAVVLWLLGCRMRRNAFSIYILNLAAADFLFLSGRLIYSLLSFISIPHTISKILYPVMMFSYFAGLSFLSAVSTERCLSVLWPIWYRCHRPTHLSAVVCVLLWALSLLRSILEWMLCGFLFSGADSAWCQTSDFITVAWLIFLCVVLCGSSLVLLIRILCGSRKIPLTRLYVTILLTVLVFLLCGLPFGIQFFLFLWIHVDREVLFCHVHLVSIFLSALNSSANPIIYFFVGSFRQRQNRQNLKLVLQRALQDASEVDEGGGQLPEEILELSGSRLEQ
MrgX1 agonist – agonists of human MrgX1 receptor, primary screen, HEK293 cells, Fluo-4 calcium flux. 310,000 compounds, 0.44% hits. Fluo-4 calcium fluorescence, agonist mode; hits give high values. AID 588627, 2011. B-score at 10 µM. Mas-related G-protein coupled receptor member X1 (Homo sapiens), Q96LB2;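 active = calcium response B-score plate-corrected fluorescence ratio at least 3 library SD, with starting fluorescence B-score inside 5 SD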
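Test system: HEK293 cells stably expressing human MrgX1 receptor; amount: 15,000 cells per well; doses: compound delivered in addition one of three; times: overnight plating before 1 h dye loading; detection: Fluo-4 NW calcium-flux fluorescence, kinetic read; read-out basis: B-scored fluorescence response ratio; controls: positive and negative controls per plate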
MrgX1 PAM – positive allosteric modulators of MrgX1, primary screen, HEK293 cells, Fluo-4 calcium flux. FDSS; hits give high values. 310,000 compounds, 0.63% hits. B-score at 10 µM. Mas-related G-protein coupled receptor member X1 (Homo sapiens), Q96LB2;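 active = plate-corrected calcium response at least 3 library SD above typical, normal starting fluorescence, not activating the receptor alone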;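 note: compound read alongside a low EC10 to EC30 dose of BAM8-22 agonist; peak minus trough fluorescence over baseline measured at the second addition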
RGS4 inh – RGS4 inhibitors, primary screen, cell-based, HEK293 M3R inducible RGS4, calcium flux; 310,000 compounds, 0.45% hits; Regulator of G-protein signaling 4 (Homo sapiens), P49798; B-score at 10 µM; Fluo-4 calcium flux; hits give high values; triggered by carbachol at its EC20;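 active = B-score, a plate-corrected calcium signal, over three deviations above library mean, with baseline fluorescence within five deviations of library mean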;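 note: RGS4 expression induced by doxycycline in cells with stable M3 receptor; B-score is computed from the integrated fluorescence ratio over baseline after carbachol; higher B-score means a larger calcium signal and so more RGS4 inhibition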
Target sequence (P49798 whole entry, looked up): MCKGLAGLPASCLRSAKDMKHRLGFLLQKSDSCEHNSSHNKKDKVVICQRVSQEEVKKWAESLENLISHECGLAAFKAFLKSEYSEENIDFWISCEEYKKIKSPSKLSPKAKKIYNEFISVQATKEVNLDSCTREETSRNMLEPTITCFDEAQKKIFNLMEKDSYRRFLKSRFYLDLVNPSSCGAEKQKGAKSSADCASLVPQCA
RGS4 act – RGS4 potentiators or activators, primary screen, cell-based, HEK293 M3R inducible RGS4, calcium flux; carbachol calcium flux Fluo4; hits give low values; B-score at 10 µM; 310,000 compounds, 0.92% hits; AID 463111, 2010;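 active = B-score of the integrated calcium signal more than 4 SD below the library mean, with starting fluorescence not abnormally high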;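 note: negative B-score means reduced calcium response which marks RGS4 activation or potentiation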
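Material: M3R-expressing HEK293 line, RGS4 induced by doxycycline | Schedule: Overnight RGS4 induction, 30 min dye load 37 °C, 20 min compound RT | Measured by: Fluo4 fluorescence kinetic imaging of calcium | Read-out: Integrated calcium ratio converted to B score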
MrgX1 ag reconf – MrgX1 receptor agonists, duplicate retest, confirmation, HEK293 cells, Fluo-4 calcium flux. shares compounds with MrgX1 agonist. Fluo-4 calcium fluorescence, FDSS. activation, % at 10 µM. 600 compounds, 78% hits;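 active = calcium signal rise, corrected for plate position, at least 3 library SD high, with starting brightness within 5 such deviations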
HEK293 Ca flux – nonspecific calcium signal in parental HEK293, confirmation, counter-screen for MrgX1 antagonist project, parental HEK293 cells, Fluo-4 calcium flux; shares compounds with MrgX1 antagonist; 4,000 compounds, 2% hits; AID 624111, 2012; Fluo-4 calcium fluorescence, FDSS; fluorescence ratio F(max-min)/F0 at 10 µM;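 active = duplicate-averaged calcium fluorescence ratio at least three times the standard deviation of buffer wells, a nonspecific response in parental cells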
HEK293 Ca counter – calcium response in parental HEK293 cells, primary screen, counter-screen for MrgX1 allosteric activator project, cell-based, Fluo-4 calcium flux, duplicate; Fluo-4 fluorescence ratio; hits give high values; shares compounds with MrgX1 antagonist; 4,000 compounds, 0.4% hits; fluorescence ratio F(max-min)/F0 at 10 µM; AID 624114, 2012;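 active = calcium fluorescence ratio, averaged over duplicates, at least 3 SD of the buffer-well ratio, meaning a nonspecific response in receptor-free cells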;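 note: untransfected parental HEK293 lacking MrgX1 used as counterscreen for MrgX1 allosteric activators; fluorescence change taken during the second addition on a kinetic imager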
HEK293 Ca cntr2 – calcium response in parental HEK293 cells, primary screen, counter-screen for MrgX1 agonist project, cell-based, Fluo-4 calcium flux, duplicate, agonist mode; shares compounds with MrgX1 antagonist; Fluo-4 calcium fluorescence (FDSS); hits give high values; fluorescence ratio F(max-min)/F0 at 10 µM; 4,000 compounds, 8.7% hits; AID 624115, 2012;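 active = calcium fluorescence ratio at least three times the spread of buffer wells, meaning a non-specific response in parental cells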
* hit, by the source's call; i = inactive; . = no result shown. An excerpt weighted towards active compounds, which were near 3.5% of everything screened.

SMILES	MrgX1 antagonist	MrgX1 agonist	MrgX1 PAM	RGS4 inh	RGS4 act	MrgX1 ag reconf	HEK293 Ca flux	HEK293 Ca counter	HEK293 Ca cntr2
Cc1ccc2cc(C(c3nnnn3C3CCCC3)N(Cc3ccco3)Cc3cccs3)c(=O)[nH]c2c1 (stereo not drawn)	i	i	i	i	i	.	.	.	.
Cc1ccc(-c2nc3c(Cl)cc(Cl)cc3c(=O)n2O)cc1	i	105*	i	i	i	482%*	i	i	104*
Cc1ccc(Cl)cc1N1CCN(S(=O)(=O)c2ccc3c(c2)NC(=O)C(C)C(=O)N3)CC1 (stereo not drawn)	i	i	i	i	i	.	.	.	.
CSc1nnc(C)c(/C=C/Nc2ccc(Cl)cc2)n1	i	45*	i	i	i	248%*	0.36*	i	74*
COc1ccc(-n2c(Cn3c(=O)sc4ccccc43)nnc2SC)cc1	i	i	i	i	i	.	.	.	.
CCCOc1ccc(C(=O)NNC(=S)NC(=O)c2cccs2)cc1	i	110*	i	i	-8.6*	496%*	i	i	104*
Cc1onc(-c2ccccc2)c1C(=O)NNC(=S)NC(=O)c1ccc2c(c1)OCO2	i	77*	i	i	i	412%*	i	i	104*
COCCCNC(=O)C(=O)NCC1CCCN1S(=O)(=O)c1cccs1 (stereo not drawn)	i	i	i	i	i	.	.	.	.
Brc1ccc(CN2CCSCC2)cc1	i	i	i	i	i	.	.	.	.
CN1CCN(Cc2c(O)ccc3cc(Br)ccc23)CC1	i	i	i	i	i	.	.	.	.
O=c1oc2ccccc2c(Nc2ccc(O)cc2)c1[N+](=O)[O-]	i	i	i	i	i	.	.	.	.
Cc1sc2ncnc(N(C)C3CCCCC3)c2c1C	i	38*	i	i	i	i	i	i	i
CC(C)c1ccc(NC2(C#N)C(=O)Nc3ccccc32)cc1 (stereo not drawn)	i	39*	i	i	i	191%*	i	i	49*
O=C(CCCN1Cc2ccccc2C1)c1ccc(F)cc1	i	38*	i	i	i	145%*	i	i	i
O=C(NC(=S)NNC(=O)c1ccco1)c1ccc(Br)cc1	i	135*	i	i	i	543%*	i	i	98*
CC(C)c1ccc(S(=O)(=O)/N=C2\C=C(NS(=O)(=O)c3ccccc3)C(=O)c3ccccc32)cc1	i	30*	i	i	-11*	i	i	i	i
Cc1cccc(NC(=O)c2ccc(Cl)nc2)n1	i	i	i	i	i	.	.	.	.
CN(C)c1ccc(N=Cc2ccco2)cc1	i	i	i	.	.	.	.	.	.
CC1=CC(=Nc2c(C)n(C)n(-c3ccccc3)c2=O)C=C(C)C1=O	i	i	i	i	i	.	.	.	.
Cn1c(-c2ccccc2)c(CCO)c2ccccc21	i	43*	i	i	i	184%*	i	i	i
CCOc1ccc(N=C2NC(=O)S/C2=C\c2ccc(N(C)C)cc2)cc1	i	27*	i	i	i	261%*	0.25*	i	59*
N=c1c(S(=O)(=O)c2ccc(Cl)cc2)cc2c(=O)n3ccccc3nc2n1Cc1ccco1	i	i	i	i	i	.	.	.	.
O=C(CNCC1CCCCC1)Nc1ccc(OC(F)(F)F)cc1	i	106*	i	i	i	416%*	i	i	52*
CN1c2ccccc2C(O)=C(C(=O)Nc2ccccc2)S1(=O)=O	i	41*	i	i	i	i	i	i	i
O=C1NC(c2ccccc2)=C(c2ccc3ccccc3n2)C(c2ccccc2)N1 (stereo not drawn)	i	i	i	i	i	.	.	.	.
SMILES	MrgX1 antagonist	MrgX1 agonist	MrgX1 PAM	RGS4 inh	RGS4 act	MrgX1 ag reconf	HEK293 Ca flux	HEK293 Ca counter	HEK293 Ca cntr2
Cc1cc(=O)oc2ccc(OCC(=O)N3CCC(C)CC3)cc12	i	28*	i	i	i	215%*	i	i	i
CSc1nnc(C)c(/C=C/Nc2ccc(F)cc2)n1	i	30*	i	i	i	152%*	i	i	i
O=C(Nc1ccc2c(c1)OCCO2)C1CCN(C(=O)c2ccc([N+](=O)[O-])cc2)CC1	i	i	i	i	i	.	.	.	.
COc1ccc(N2C(=O)C3C(C2=O)C(C(=O)c2ccc(Cl)cc2)N2CCCC32)cc1 (stereo not drawn)	i	72*	i	i	i	i	i	i	i
CC1CCCCC1NC(=O)c1cccc(S(=O)(=O)N2CCN(C)CC2)c1 (stereo not drawn)	i	i	i	i	i	.	.	.	.
COC(=O)CNC(=O)CNC(=O)c1nn(-c2ccc(OC)c(Cl)c2)c(=O)c2ccccc12	i	i	i	i	i	.	.	.	.
N=C(N)c1ccccc1	i	i	i	i	i	.	.	.	.
O=C(/C=C/c1ccco1)Nc1nc(-c2ccccc2)cs1	i	i	i	i	i	.	.	.	.
CCCCCn1c(=N)c(S(=O)(=O)c2ccc(Cl)cc2)cc2c(=O)n3cccc(C)c3nc21	i	27*	i	i	i	94%*	i	i	i
O=C1C(=O)N(Cc2cccs2)c2ccccc21	i	33*	i	i	i	185%*	i	i	i
Cc1cc(C)c(N(CC(=O)NC(C)(C)C)C(=O)CNC(=O)c2cccs2)c(C)c1	i	i	i	i	i	.	.	.	.
Cc1cc(N2C(=O)C3C4C=CC(C4)C3C2=O)ccc1NC(=O)c1cccs1 (stereo not drawn)	i	i	i	i	i	.	.	.	.
CCn1c(=O)c(C(=O)CN2CCN(S(=O)(=O)c3ccccc3)CC2)c(N)n(Cc2ccccc2)c1=O	i	27*	i	i	i	188%*	i	i	i
